Laboratory results reported in ChEMBL document CHEMBL4265955, “Synthesis and antiproliferative activity of podocarpane and totarane derivatives” (Eur J Med Chem, 2018).
Active and inactive are the calls of the source. No cut-off for these calls is given here.

Columns and labels:
[1] = system: T84; test: Antiproliferative activity against human T84 cells after 3 days by sulforhodamine B assay; format: functional, cell-based; settings: T84, 72 h
Method in brief: (§1)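 Cells grown in DMEM with 10% heat-inactivated FBS, penicillin-streptomycin and 2 mM L-glutamine at 37°C, 5% CO2. Seeded at 5 x 10^3 cells/cm², exposed 24 h later to increasing compound concentrations for 3 days. Fixed with cold 10% TCA, stained with 0.4% SRB, dye solubilized in 10 mM Tris pH 10.5, OD read at 492 nm. IC50 taken by linear interpolation of semilog dose-response curve; seven biological replicates, mean ± SEM.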

[2] = system: MCF7; test: Antiproliferative activity against human MCF7 cells after 3 days by sulforhodamine B assay; format: functional, cell-based; settings: MCF7, 72 h; method in brief: as §1
[3] = system: A549; test: Antiproliferative activity against human A549 cells after 3 days by sulforhodamine B assay; format: functional, cell-based; settings: A549, 72 h; method in brief: as §1
[4] = system: T84; test: Potency index, ratio of 5-fluorouracil IC50 to test compound IC50 for human T84 cells; format: functional
[5] = system: A549; test: Induction of apoptosis in human A549 cells assessed as viable cells at IC50 after 24 hrs by Annexin-V-FITC/propidium iodide staining based flow cytometry (reference value: 83.6%); format: functional
[6] = Cytotoxicity against human PBMC assessed as cell viability at 2.5 uM by MTT assay relative to control; format: cell-based; settings: PBMC (peripheral blood mononuclear cells), read-out: Activity
Method in brief: (§2)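 PBMC isolated from healthy donor blood by Histopaque-1077 density gradient centrifugation. Cultured in RPMI-1640 with 20% FBS, penicillin-streptomycin and 2 mM glutamine at 37°C, 5% CO2. Exposed to increasing compound concentrations; viability of non-adherent cultures measured by MTT at 570 and 595 nm and expressed against untreated control cultures.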

[7] = system: A549; test: Potency index, ratio of 5-fluorouracil IC50 to test compound IC50 for human A549 cells; format: functional
[8] = system: A549; test: Induction of apoptosis in human A549 cells assessed as total apoptotic cells at IC50 after 24 hrs by Annexin-V-FITC/propidium iodide staining based flow cytometry (reference value: 13.2%); format: functional
[9] = system: A549; test: Cell cycle arrest in human A549 cells assessed as accumulation at G0/G1 phase at IC50 after 24 hrs by propidium iodide staining based flow cytometry (reference value: 60.6%); format: functional
[10] = system: A549; test: Cell cycle arrest in human A549 cells assessed as accumulation at sub-G1 phase at IC50 after 48 hrs by propidium iodide staining based flow cytometry (reference value: 2.6%); format: functional
[11] = Cytotoxicity against human PBMC assessed as cell viability at 5 uM by MTT assay relative to control; format: cell-based; settings: PBMC (peripheral blood mononuclear cells), read-out: Activity; method in brief: as §2
[12] = system: A549; test: Cell cycle arrest in human A549 cells assessed as reduction in accumulation at G1 phase at IC50 after 48 hrs by propidium iodide staining based flow cytometry; format: functional
[13] = system: A549; test: Induction of apoptosis in human A549 cells assessed as increase in Bax to Bcl2 ratio at 0.5 to 1 times IC50 after 24 hrs Western blot analysis; format: functional, cell-based
Method in brief: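 A-549 seeded at 4 x 10^4 cells/cm², treated 24 h later at 0x, 0.5x or 1x IC50 for 24 h. Lysed in SDS sample buffer, proteins separated on 12% acrylamide gels and transferred to nitrocellulose. Blocked 1 h in 3% milk/1% BSA/0.5% Tween-20 in PBS. Probed overnight with mouse monoclonal anti-Bax or anti-Bcl-2, then HRP anti-mouse IgG.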

[14] = system: A549; test: Cell cycle arrest in human A549 cells assessed as accumulation at G2/M phase at IC50 after 24 hrs by propidium iodide staining based flow cytometry (reference value: 8.8%); format: functional
[15] = system: PBMC; test: Cytotoxicity against human PBMC assessed as reduction in cell viability at 10 uM by MTT assay relative to control; format: cell-based; method in brief: as §2
[16] = Cytotoxicity against human PBMC assessed as cell viability at 1 uM by MTT assay relative to control; format: cell-based; settings: PBMC (peripheral blood mononuclear cells), read-out: Activity; method in brief: as §2
[17] = system: MCF7; test: Potency index, ratio of 5-fluorouracil IC50 to test compound IC50 for human MCF7 cells; format: functional
[18] = system: A549; test: Cell cycle arrest in human A549 cells assessed as reduction in accumulation at S phase at IC50 after 48 hrs by propidium iodide staining based flow cytometry; format: functional
[19] = system: A549; test: Cell cycle arrest in human A549 cells assessed as reduction in accumulation at G2/M phase at IC50 after 48 hrs by propidium iodide staining based flow cytometry; format: functional
[20] = system: PBMC; test: Cytotoxicity against human PBMC assessed as reduction in cell viability at 0.5 uM by MTT assay relative to control; format: cell-based
Method in brief: (§3)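 PBMC isolated from healthy donor blood by density gradient centrifugation (Histopaque-1077), cultured in RPMI-1640 with 20% FBS, penicillin-streptomycin and 2 mM glutamine at 37°C, 5% CO2. Cells exposed to increasing compound concentrations for 3 days. Viability read by MTT at 570 and 595 nm and expressed versus untreated control cultures.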

[21] = system: PBMC; test: Cytotoxicity against human PBMC assessed as reduction in cell viability at 0.5 to 10 uM by MTT assay; format: cell-based; method in brief: as §3

Structure (SMILES)	IC50 [1] [µM]	IC50 [2] [µM]	IC50 [3] [µM]	also measured
CC(=O)c1cc2c(cc1O)[C@@]1(C)CCC[C@](C)(CO)[C@@H]1CC2	7.8	9.3	4.8	–
C=C(C)c1cc(O)cc2c1CC[C@H]1[C@@](C)(C(=O)OC)CCC[C@]21C	30.7	26.1	23.7	–
COC(=O)c1cc(O)cc2c1CC[C@H]1[C@@](C)(C(=O)OC)CCC[C@]21C	> 40	> 40	> 40	–
COC(=O)c1cc2c(cc1O)[C@@]1(C)CCC[C@](C)(C(=O)OC)[C@@H]1CC2	20.7	21.7	17.2	–
COC(=O)[C@@]1(C)CCC[C@]2(C)c3c(O)c(O)cc(C(C)C)c3CC[C@@H]12	1	2.8	0.6	Ratio IC50 [4]: 4; Activity [5]: 54.2%; viability at 2.5 µM [6]: 81.3%; Ratio IC50 [7]: 4; Activity [8]: 44%; Activity [9]: 53.7%; Activity [10]: 70.1%; viability at 5 µM [11]: 87.7%; Activity [12]: Active; Activity [13]: Active; Activity [14]: 14.5%; Activity [15]: 21.5%; viability at 1 µM [16]: 86.4%; Ratio IC50 [17]: 4; Activity [18]: Active; Activity [19]: Active
COC(=O)[C@@]1(C)CCC[C@]2(C)c3cc(O)cc(C(C)C)c3CC[C@@H]12	30.5	28.8	18.6	–
O=c1[nH]cc(F)c(=O)[nH]1 [FLUOROURACIL]	3.4	7.8	7.1	–
COC(=O)c1cc2c(cc1OC)[C@@]1(C)CCC[C@](C)(C(=O)OC)[C@@H]1CC2	> 40	> 40	> 40	–
COC(=O)[C@@]1(C)CCC[C@]2(C)C3=C(CC[C@@H]12)C(C(C)C)=CC(=O)C3=O	11.4	1.1	6.8	Activity [20]: 25%; viability at 2.5 µM [6]: 64.7%; Activity [21]: Toxic; viability at 5 µM [11]: 58.3%; Activity [15]: 43.8%; viability at 1 µM [16]: 69.2%
